# Results from ChEMBL document CHEMBL1137762, “Design, microwave-assisted synthesis and HIV-RT inhibitory activity of 2-(2,6-dihalophenyl)-3-(4,6-dimethyl-5-(un)substituted-pyrimidin-2-yl)thiazolidin-4-ones” (Bioorg Med Chem, 2009).
# Target: Human immunodeficiency virus type 1 reverse transcriptase (Human immunodeficiency virus 1, UniProt Q72547)
# Test: Inhibition of HIV1 reverse transcriptase after 1 hr by ELISA
# How it was run: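 Commercial colorimetric RT kit; template/primer complex, biotin- and DIG-labelled dNTPs and RT enzyme in lysis buffer, with or without inhibitor, incubated 1 h at 37 °C. Product captured on streptavidin-coated plate, washed, probed with anti-DIG-peroxidase, then ABTS substrate added; absorbance read at 405 nm.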
row,SMILES,IC50 [nM]
1,Cc1nc(N2C(=O)CSC2c2c(Cl)cccc2Cl)nc(C)c1CCC#N (stereo unspecified),1020
2,CCCc1c(C)nc(N2C(=O)CSC2c2c(Cl)cccc2Cl)nc1C (stereo unspecified),770
3,CCCCCc1c(C)nc(N2C(=O)CSC2c2c(F)cccc2Cl)nc1C (stereo unspecified),16200
4,Cc1nc(N2C(=O)CSC2c2c(Cl)cccc2Cl)nc(C)c1C (stereo unspecified),830
5,C=CCc1c(C)nc(N2C(=O)CSC2c2c(Cl)cccc2Cl)nc1C (stereo unspecified),1220
6,CCc1c(C)nc(N2C(=O)CSC2c2c(Cl)cccc2Cl)nc1C (stereo unspecified),260
7,CCCCc1c(C)nc(N2C(=O)CSC2c2c(Cl)cccc2Cl)nc1C (stereo unspecified),4290
8,CCCCCc1c(C)nc(N2C(=O)CSC2c2c(Cl)cccc2Cl)nc1C (stereo unspecified),74400

# Continued, values first:
row,IC50 [nM],SMILES
1,850,CCCc1c(C)nc(N2C(=O)CSC2c2c(F)cccc2Cl)nc1C (stereo unspecified)
2,9820,Cc1nc(N2C(=O)CSC2c2c(Cl)cccc2Cl)nc(C)c1Br (stereo unspecified)
3,2010,Cc1nc(N2C(=O)CSC2c2c(F)cccc2Cl)nc(C)c1CCC#N (stereo unspecified)
4,2920,C=CCc1c(C)nc(N2C(=O)CSC2c2c(F)cccc2Cl)nc1C (stereo unspecified)
5,16000,CCCCc1c(C)nc(N2C(=O)CSC2c2c(F)cccc2Cl)nc1C (stereo unspecified)
6,230,CCc1c(C)nc(N2C(=O)CSC2c2c(F)cccc2Cl)nc1C (stereo unspecified)
7,1520,Cc1nc(N2C(=O)CSC2c2c(F)cccc2Cl)nc(C)c1Br (stereo unspecified)
8,380,Cc1nc(N2C(=O)CSC2c2c(F)cccc2Cl)nc(C)c1C (stereo unspecified)
